Screening results from PubChem BioAssay.
An excerpt weighted towards active compounds, which were near 1.5% of everything screened.
FLuc inhib CS = counter-screen for luciferase assay inhibitors: firefly luciferase inhibition; 200,000 tested, 1.5% active; inhibition, % at 10 µM; AID 1006; P08659; ATPLite firefly luciferase biochemical luminescence, 10 min;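 active = inhibition above about 50% when tested at 10 µM, limit read from the data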
Target sequence (P08659 whole entry, looked up): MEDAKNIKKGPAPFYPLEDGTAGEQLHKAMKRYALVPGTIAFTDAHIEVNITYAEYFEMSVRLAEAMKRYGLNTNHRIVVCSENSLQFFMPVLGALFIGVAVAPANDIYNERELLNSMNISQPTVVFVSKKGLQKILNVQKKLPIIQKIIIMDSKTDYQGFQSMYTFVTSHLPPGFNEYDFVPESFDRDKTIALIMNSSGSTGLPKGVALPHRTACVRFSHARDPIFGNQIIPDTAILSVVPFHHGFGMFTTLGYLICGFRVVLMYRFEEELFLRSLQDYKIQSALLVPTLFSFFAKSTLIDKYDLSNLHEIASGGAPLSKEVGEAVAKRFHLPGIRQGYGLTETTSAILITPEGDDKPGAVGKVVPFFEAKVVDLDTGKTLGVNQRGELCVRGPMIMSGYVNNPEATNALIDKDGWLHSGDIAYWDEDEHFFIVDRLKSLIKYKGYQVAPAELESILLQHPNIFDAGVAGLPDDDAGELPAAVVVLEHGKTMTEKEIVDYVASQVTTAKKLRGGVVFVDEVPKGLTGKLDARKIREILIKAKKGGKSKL
TRAIL sens C8 = caspase-8 TRAIL sensitization. AID 624354. NB7+C8 cells + TRAIL, ATPlite viability luminescence. 360,000 tested, 1% active. inhibition (viability loss, TRAIL sensitization), % at 10 µM;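 active = compounds causing at least 50% loss of cell viability in the single-dose screen, relative to plate controls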
PPC-1+TRAIL kill = compounds killing PPC-1 cancer cells with TRAIL present (potentiator screen, no TRAIL-free arm); 220,000 tested, 0.41% active; cell killing (% activity), % at 4 µM or 5 µM; PPC-1 cells + TRAIL, ATPLite viability luminescence; AID 1443;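 active = cell killing above 50% in the first pass at 4 µM, then a duplicate retest at 5 µM averaging 50% or more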;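 also: plate controls were cells with TRAIL plus DMSO for no effect and medium-only wells lacking cells for full effect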
FLuc stim CS = affects firefly luciferase, flagging false hits in luciferase stimulation screens | P08659 | ATPlite luciferase biochemical, luminescence, 10 min; 0 = ATP-free wells, 1 = DMSO control | activation factor at 10 µM | 200,000 tested, under 10 active;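 active = luciferase activation factor, scaled between plate controls, of at least 2 with compound at 10 µM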
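System: cell-free luciferase reagent; medium: PBS as buffer for the ATP substrate; doses: test compounds dosed from 2 mM stocks in 100% DMSO; incubation: 10 min, room temperature; measured by: luminescence from luciferase reaction; read-out: luciferase activation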
* = called active by the depositor; x = no result given.

SMILES	FLuc inhib CS	TRAIL sens C8	PPC-1+TRAIL kill	FLuc stim CS
CCn1ccc(C(=O)NC2CCCC2)n1	x	-22	x	x
Cc1cccc(C(=O)N/N=C/c2ccc3c(c2)OCO3)n1	8	15	-4	0.9
CCOc1ccc(-c2c(C#N)c(N)nc3c2c(=O)n(C)c(=O)n3C)cc1OC	-18	86*	28	1.2
O=C(Nc1nc2ccccc2[nH]1)c1ccc(OC(F)F)cc1	x	83*	x	x
CCN(CC)c1ccc(/C=C/c2ccc3ccc(OC)cc3[n+]2CC)cc1	x	57*	x	x
Cc1ccc(/C=N/OC(=O)c2nn(C)cc2Cl)cc1	76*	-3	x	0.2
Cc1ccc(Cc2cnc(NC(=O)c3cccs3)s2)cc1	9	25	15	0.9
O=C1C(=O)c2c(ccc3ccccc23)-c2ccccc21	x	67*	x	x
O=C(c1cccc(S(=O)(=O)N2CCCc3ccccc32)c1)N1CCN(c2ccccc2)CC1	x	9	x	x
N#C/C(=C\c1cccs1)C(=O)NCc1ccccc1	5	-2	2	1
Cc1cc(C)cc(N(C(=O)CNC(=O)c2ccco2)C(C(=O)NC2CCCCC2)c2ccncc2)c1 (stereo unspecified)	x	-18	x	x
c1ccc(-c2nnc3sc(CN4CCC5(CC4)OCCO5)cn23)cc1	-7	65*	5	1.1
CS(=O)(=O)N1CCN(c2ccccc2NC(=O)c2ccc([N+](=O)[O-])o2)CC1	-5	-2	26	1.1
CC1(C)N=C(N)N=C(N)N1c1ccc(OCCCOc2ccccc2)c(Cl)c1	x	71*	41	x
CNc1ccccc(-c2ccc3cc4c(cc3n2)OCO4)c1=O	53*	16	-1	0.5
CC(=O)Nc1nc2ccccc2n1CCOc1ccccc1	-1	52*	42	1
O=C(Nc1ccccc1Cl)C(=O)c1cn(CC(=O)N2CCOCC2)c2ccccc12	x	54*	x	x
O=c1c2c(nc3n1CCCCC3)sc1c(O)c(Br)ccc12	81*	35	43	0.2
C(=Cc1nc2ccccc2o1)c1ccc2c(c1)OCO2	x	80*	x	x
c1ccc2oc(-c3ccc4nc[nH]c4c3)nc2c1	68*	37	24	0.3
COc1ccc(/C=N/Nc2nnc(-c3ncc[nH]3)c3ccccc23)cc1	72*	24	44	0.3
O=C(N/N=C/c1ccccn1)c1ccco1	6	31	17	0.9
O=C(COC(=O)COc1ccccc1[N+](=O)[O-])Nc1ccc2c(c1)OCO2	x	-13	x	x
Cc1ccnc(NC(=O)c2ccc(N3C(=O)CCC3=O)cc2)c1	79*	26	16	0.2
C[C@H](NS(=O)(=O)c1ccc(Cl)cc1)C(=O)OCC(=O)Nc1cc(S(=O)(=O)N2CCOCC2)ccc1Cl	x	-3	x	x
SMILES	FLuc inhib CS	TRAIL sens C8	PPC-1+TRAIL kill	FLuc stim CS
O=C1C(C=NCc2ccco2)=C(O)c2ccccc21	42	-5	7	0.6
COc1cc(/C=N/NC(=O)c2cccs2)ccc1O	x	21	6	x
CCc1nnc(NC(=O)c2nc(Cl)ccc2Cl)s1	x	4	x	x
CCCC(=O)N1CCN(c2ccc(NC(=O)c3cc4ccccc4o3)cc2Cl)CC1	-3	54*	30	1
O=C(O)c1cc(N/N=C/c2ccc3c(c2)OCO3)ccc1Cl	21	-3	17	0.8
Cc1ccc(C(=O)c2cc3ccccc3o2)cc1	57*	30	19	0.4
Cc1nc(SCC(=O)Nc2nnc(C(C)C)s2)n[nH]1	x	23	x	x
O=C1CCC(C(=O)N2CCCC(Nc3ccc(F)cc3)C2)=NN1 (stereo unspecified)	x	-18	x	x
Nc1ccccc1C(=O)NN=Cc1cccc([N+](=O)[O-])c1	x	59*	x	x
Cc1ccccc1C(=O)O/N=C(\N)Cc1cccs1	x	92*	x	x
Cc1ccc(S(=O)(=O)/N=C2\C=C(Nc3cccc(C(=O)O)c3)C(=O)c3ccccc32)cc1	x	40	x	x
CN(C)CCN1CCN(C2CN(CCc3ccccc3)S(=O)(=O)C2)CC1 (stereo unspecified)	x	-6	x	x
O=C(Nc1cccc([N+](=O)[O-])c1)c1cc2ccccc2cc1O	x	60*	28	x
O=C(Cn1ncc(Cl)c(Cl)c1=O)N1CCc2ccccc21	5	96*	31	1
CCOc1ccc(-c2c(C(=O)N/N=C/C3CCCCC3)nnn2-c2nonc2N)cc1	x	-4	x	x
COc1ccc(-c2cc(C(=O)N/N=C/c3cccnc3)c3ccccc3n2)cc1	x	54*	x	x
O=C(c1ccc(Cl)cc1)N1CCCCC(Sc2nnc(-c3ccc4c(c3)OCO4)o2)C1=O (stereo unspecified)	29	69*	48	0.7
CC(=O)N(c1ccc(Cl)cc1)c1cn(C(C)=O)c2ccccc12	-3	-19	13	1
CCOc1ccc(/C=C2\SC(=S)N(CCC(=O)N(CCO)c3ccccc3)C2=O)cc1	x	34	x	x
C(=N\Nc1ncnc2ccccc12)/c1ccccc1	74*	25	33	0.3
C[C@@H]1CN([C@H](C)CO)C(=O)CCCn2cc(nn2)CO[C@H]1CN(C)S(=O)(=O)c1ccccc1C#N	x	-16	x	x
O=C(/C=C/c1ccco1)Nc1cccc(NC(=O)/C=C/c2ccco2)n1	52*	19	17	0.5
CCOC(=O)[C@]12CCCC=C1N(CCC1=CCCCC1)C(=O)[C@H](CC(=O)NCc1cccs1)C2	x	-3	x	x
N/C(=N\OC(=O)CCC1CCCCC1)c1cccnc1	63*	-1	1	0.4
O=c1c2c3c(sc2nc2n1N=C(c1cccs1)CS2)CCCC3	76*	67*	78*	0.2
SMILES	FLuc inhib CS	TRAIL sens C8	PPC-1+TRAIL kill	FLuc stim CS
CC1=C(SCc2ccccc2)C(=O)c2ccccc2C1=O	x	51*	x	x
COc1ccc2oc(-c3ccco3)cc(=O)c2c1	59*	13	16	0.4
CCCCNC(=O)C1(C)CCN1C(=O)c1ccc2sccc2c1 (stereo unspecified)	x	0	x	x
COc1cccc(C=Cc2nccc3ccccc23)c1OC	x	61*	x	x
COC(=O)[C@]12CCCCC=C1N(Cc1ccco1)C(=O)[C@H](CC(=O)NCCC(C)C)C2	x	5	x	x
O=C(COC(=O)c1ccc(Br)o1)Nc1ccc(Br)cc1	x	-8	x	x
Cc1cc(C)n(-c2nnc(NC(C)(C)C)nn2)n1	53*	11	-1	0.5
Cc1ccc(S(=O)(=O)N(C)C)cc1NC(=O)CCNC(=O)c1ccco1	x	-12	x	x
Cc1nnsc1C(=O)N/N=C/c1ccc2ccccc2c1O	-5	17	60*	1.1
O=C(NN=Cc1ccc2c(c1)CCN2)c1cccs1	x	50*	x	x
CN=c1sc2c(n1C)C(=O)c1ccccc1C2=O	x	76*	x	x
COc1ccc(C(=O)Nc2cccnc2)cc1	5	4	26	0.9
O=C(/C=C/Nc1ccc(S(=O)(=O)Nc2ncccn2)cc1)c1cccs1	x	9	4	x
COc1ccc(CNC(=O)c2cc(S(=O)(=O)N3CCCCC3)ccc2Cl)cc1OC	x	-12	x	x
